Laboratory results from ChEMBL document CHEMBL3797186, “Single Residue Substitutions That Confer Voltage-Gated Sodium Ion Channel Subtype Selectivity in the NaV1.7 Inhibitory Peptide GpTx-1” (J Med Chem, 2016).
Positions of bridges follow the written chain, without caps; N, C: chain ends. Non-standard residues stand in square brackets, D forms with d. Residues, ends and D or L forms follow the SMILES beside them. 1Nal = N[C@@H](Cc1cccc2ccccc12)C(=O)O

Experiments:
[1] = biological target: Sodium channel protein type 5 subunit alpha (Homo sapiens, UniProt Q14524); test: Inhibition of human Nav1.5 expressed in HEK293 cells assessed as inward peak current by ion-works quattro patch clamp electrophysiology method; assay type: cell-based
Sequence of Sodium channel protein type 5 subunit alpha (Q14524 whole entry): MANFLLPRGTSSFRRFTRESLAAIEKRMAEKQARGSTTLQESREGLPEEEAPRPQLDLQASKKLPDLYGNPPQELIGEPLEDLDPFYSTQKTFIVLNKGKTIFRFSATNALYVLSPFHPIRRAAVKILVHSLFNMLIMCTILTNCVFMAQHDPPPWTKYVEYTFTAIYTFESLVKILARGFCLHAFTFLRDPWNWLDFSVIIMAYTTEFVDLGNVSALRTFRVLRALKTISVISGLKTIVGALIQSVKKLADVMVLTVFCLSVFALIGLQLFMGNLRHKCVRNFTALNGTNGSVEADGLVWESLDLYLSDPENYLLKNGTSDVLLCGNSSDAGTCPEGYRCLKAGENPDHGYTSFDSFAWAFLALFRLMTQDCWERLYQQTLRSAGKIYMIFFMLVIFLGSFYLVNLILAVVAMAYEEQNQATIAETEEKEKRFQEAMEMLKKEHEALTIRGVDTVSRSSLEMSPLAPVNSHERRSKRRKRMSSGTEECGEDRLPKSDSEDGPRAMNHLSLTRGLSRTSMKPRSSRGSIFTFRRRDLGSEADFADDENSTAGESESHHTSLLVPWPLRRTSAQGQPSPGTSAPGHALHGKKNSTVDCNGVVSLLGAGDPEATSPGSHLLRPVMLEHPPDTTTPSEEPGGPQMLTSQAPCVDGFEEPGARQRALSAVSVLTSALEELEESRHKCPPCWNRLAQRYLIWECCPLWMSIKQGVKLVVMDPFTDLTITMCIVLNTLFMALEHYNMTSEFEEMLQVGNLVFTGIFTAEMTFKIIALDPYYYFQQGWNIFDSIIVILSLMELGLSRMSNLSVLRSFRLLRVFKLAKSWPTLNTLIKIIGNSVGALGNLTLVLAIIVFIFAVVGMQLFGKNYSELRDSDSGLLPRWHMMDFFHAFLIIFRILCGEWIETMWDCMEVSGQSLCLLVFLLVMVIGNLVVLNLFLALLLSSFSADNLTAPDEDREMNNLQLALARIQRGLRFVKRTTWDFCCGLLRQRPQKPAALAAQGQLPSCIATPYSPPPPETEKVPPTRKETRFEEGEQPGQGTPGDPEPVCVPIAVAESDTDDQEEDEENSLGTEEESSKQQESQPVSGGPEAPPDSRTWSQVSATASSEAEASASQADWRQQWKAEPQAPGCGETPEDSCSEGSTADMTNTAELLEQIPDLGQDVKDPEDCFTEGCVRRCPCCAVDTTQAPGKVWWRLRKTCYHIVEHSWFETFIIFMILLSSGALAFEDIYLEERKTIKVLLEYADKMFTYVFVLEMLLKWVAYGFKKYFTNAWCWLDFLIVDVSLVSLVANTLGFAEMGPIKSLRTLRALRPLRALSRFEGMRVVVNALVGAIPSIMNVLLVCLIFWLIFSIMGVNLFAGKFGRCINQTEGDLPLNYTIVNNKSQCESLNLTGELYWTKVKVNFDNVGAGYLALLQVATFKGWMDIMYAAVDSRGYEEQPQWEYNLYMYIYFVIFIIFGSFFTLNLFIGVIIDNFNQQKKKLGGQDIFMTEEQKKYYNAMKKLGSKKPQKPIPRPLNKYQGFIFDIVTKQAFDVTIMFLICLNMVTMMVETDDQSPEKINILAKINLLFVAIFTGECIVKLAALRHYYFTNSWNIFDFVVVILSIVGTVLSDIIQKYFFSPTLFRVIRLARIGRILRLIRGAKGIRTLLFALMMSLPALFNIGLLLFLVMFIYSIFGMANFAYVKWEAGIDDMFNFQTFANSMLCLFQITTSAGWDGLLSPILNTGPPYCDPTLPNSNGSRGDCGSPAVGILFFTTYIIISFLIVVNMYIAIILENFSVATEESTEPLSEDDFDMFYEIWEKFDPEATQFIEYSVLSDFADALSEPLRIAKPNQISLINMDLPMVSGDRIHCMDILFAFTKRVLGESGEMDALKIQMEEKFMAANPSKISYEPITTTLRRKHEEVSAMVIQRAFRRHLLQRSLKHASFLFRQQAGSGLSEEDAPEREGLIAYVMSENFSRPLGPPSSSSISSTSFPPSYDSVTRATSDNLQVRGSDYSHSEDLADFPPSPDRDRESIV
Method in brief: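 Stable HEK293 line expressing human NaV1.5, recorded by population patch clamp on the IonWorks Quattro.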

[2] = biological target: Sodium channel protein type 9 subunit alpha (Homo sapiens, UniProt Q15858); test: Inhibition of human Nav1.7 expressed in HEK293 cells assessed as inward peak current by ion-works quattro patch clamp electrophysiology method; assay type: cell-based
Sequence of Sodium channel protein type 9 subunit alpha (Q15858 whole entry): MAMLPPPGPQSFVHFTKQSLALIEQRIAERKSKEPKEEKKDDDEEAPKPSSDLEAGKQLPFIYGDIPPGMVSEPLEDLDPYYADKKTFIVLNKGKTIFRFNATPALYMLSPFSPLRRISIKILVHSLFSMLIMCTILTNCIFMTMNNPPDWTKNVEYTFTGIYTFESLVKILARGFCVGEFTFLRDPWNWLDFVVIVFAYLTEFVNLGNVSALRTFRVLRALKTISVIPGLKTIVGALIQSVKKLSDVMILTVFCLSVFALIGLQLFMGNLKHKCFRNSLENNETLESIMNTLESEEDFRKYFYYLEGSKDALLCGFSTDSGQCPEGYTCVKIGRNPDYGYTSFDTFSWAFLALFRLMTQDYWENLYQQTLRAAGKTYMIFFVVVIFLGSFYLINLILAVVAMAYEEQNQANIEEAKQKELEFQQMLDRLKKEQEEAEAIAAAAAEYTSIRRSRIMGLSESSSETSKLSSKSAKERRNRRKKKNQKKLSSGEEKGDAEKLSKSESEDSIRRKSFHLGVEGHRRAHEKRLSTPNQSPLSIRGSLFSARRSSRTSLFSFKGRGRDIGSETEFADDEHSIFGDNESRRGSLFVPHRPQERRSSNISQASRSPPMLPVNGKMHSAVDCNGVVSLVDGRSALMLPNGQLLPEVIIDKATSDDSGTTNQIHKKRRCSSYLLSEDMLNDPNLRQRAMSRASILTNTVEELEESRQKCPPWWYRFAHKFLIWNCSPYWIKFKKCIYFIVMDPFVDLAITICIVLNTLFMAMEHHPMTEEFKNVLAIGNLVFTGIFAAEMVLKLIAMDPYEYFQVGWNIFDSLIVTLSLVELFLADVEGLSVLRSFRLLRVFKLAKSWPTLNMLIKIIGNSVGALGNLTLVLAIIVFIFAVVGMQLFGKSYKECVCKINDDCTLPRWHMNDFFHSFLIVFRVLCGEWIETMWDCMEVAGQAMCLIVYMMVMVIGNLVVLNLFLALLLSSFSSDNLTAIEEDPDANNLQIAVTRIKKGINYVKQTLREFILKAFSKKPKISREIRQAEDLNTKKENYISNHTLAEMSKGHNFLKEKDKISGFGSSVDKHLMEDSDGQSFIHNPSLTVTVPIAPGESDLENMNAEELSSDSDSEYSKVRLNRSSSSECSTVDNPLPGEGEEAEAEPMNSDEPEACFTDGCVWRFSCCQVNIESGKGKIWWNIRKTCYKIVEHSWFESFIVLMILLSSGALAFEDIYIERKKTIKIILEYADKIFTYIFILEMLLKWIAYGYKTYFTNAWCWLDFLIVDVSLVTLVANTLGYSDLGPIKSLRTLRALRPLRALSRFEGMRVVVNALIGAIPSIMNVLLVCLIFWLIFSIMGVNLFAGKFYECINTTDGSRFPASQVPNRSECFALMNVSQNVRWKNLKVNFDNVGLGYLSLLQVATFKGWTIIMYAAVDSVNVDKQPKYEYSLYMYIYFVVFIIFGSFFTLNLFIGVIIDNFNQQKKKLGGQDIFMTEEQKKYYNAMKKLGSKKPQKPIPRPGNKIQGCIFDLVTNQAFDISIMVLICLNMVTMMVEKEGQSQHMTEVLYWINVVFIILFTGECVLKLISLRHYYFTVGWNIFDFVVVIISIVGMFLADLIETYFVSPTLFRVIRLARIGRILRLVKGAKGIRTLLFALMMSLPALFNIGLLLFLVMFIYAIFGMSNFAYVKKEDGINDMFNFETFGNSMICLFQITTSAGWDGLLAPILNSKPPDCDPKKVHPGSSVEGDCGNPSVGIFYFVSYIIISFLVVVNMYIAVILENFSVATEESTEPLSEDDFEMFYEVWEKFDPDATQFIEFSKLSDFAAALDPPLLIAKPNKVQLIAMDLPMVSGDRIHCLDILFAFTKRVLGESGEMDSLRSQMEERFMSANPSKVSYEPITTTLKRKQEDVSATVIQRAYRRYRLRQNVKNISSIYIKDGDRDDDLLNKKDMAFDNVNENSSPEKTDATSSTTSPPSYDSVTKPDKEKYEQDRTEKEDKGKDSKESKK

| Structure (SMILES) | IC50 [1] [µM] | IC50 [2] [µM] |
| --- | --- | --- |
| CC[C@H](C)[C@@H]1NC(=O)[C@@H]2CSSC[C@@H]3NC(=O)[C@H](C(C)C)NC(=O)[C@H](CC(C)C)NC(=O)[C@H](CC(N)=O)NC(=O)[C@@H]4CCCN4C(=O)[C@H](CCCNC(=N)N)NC(=O)[C@H](CSSC[C@H](NC(=O)[C@@H](N)CC(=O)O)C(=O)N[C@@H](CC(C)C)C(=O)NCC(=O)N[C@@H](Cc4ccccc4)C(=O)N[C@@H](CCSC)C(=O)N[C@@H](CCCNC(=N)N)C(=O)N[C@@H](CCCCN)C(=O)N2)NC(=O)[C@H](CSSC[C@@H](C(=O)N[C@@H](CCCCN)C(=O)N[C@@H](Cc2ccc(O)cc2)C(=O)N[C@H](C(=O)N[C@@H](CCC(=O)O)C(N)=O)C(C)C)NC(=O)[C@H](Cc2c[nH]c4ccccc24)NC(=O)[C@H](CCCCN)NC(=O)[C@H](Cc2cnc[nH]2)NC(=O)[C@H]([C@@H](C)O)NC(=O)[C@H](CCCNC(=N)N)NC(=O)[C@H](CO)NC3=O)NC(=O)[C@H](CCCCN)NC(=O)[C@H](CC(=O)O)NC(=O)[C@H](CC(N)=O)NC(=O)[C@H](CC(=O)O)NC(=O)[C@@H]2CCCN2C1=O (H-DCLGFMRKCIPDNDKCCRPNLVCSRTHKWCKYVE-NH2; disulfide 2-17, 9-23, 16-30) | > 5 | > 5 |
| CC[C@H](C)[C@@H]1NC(=O)[C@@H]2CSSC[C@@H]3NC(=O)[C@H](C(C)C)NC(=O)[C@H](CC(C)C)NC(=O)[C@H](CC(N)=O)NC(=O)[C@@H]4CCCN4C(=O)[C@H](CCCNC(=N)N)NC(=O)[C@H](CSSC[C@H](NC(=O)[C@@H](N)CC(=O)O)C(=O)N[C@@H](CC(C)C)C(=O)NCC(=O)N[C@@H](Cc4ccccc4)C(=O)N[C@@H](CCSC)C(=O)N[C@@H](CCCNC(=N)N)C(=O)N[C@@H](CCCCN)C(=O)N2)NC(=O)[C@H](CSSC[C@@H](C(=O)N[C@@H](CCCCN)C(=O)N[C@@H](Cc2ccc(O)cc2)C(=O)N[C@H](C(=O)N[C@@H](Cc2ccccc2)C(N)=O)C(C)C)NC(=O)[C@H](Cc2c[nH]c4ccccc24)NC(=O)[C@H](CCCCN)NC(=O)[C@H](Cc2cnc[nH]2)NC(=O)[C@H]([C@@H](C)O)NC(=O)[C@H](CCCNC(=N)N)NC(=O)[C@H](CO)NC3=O)NC(=O)[C@H](CCCCN)NC(=O)[C@H](CC(=O)O)NC(=O)[C@H](CCCNC(=N)N)NC(=O)[C@H](CC(=O)O)NC(=O)[C@@H]2CCCN2C1=O (H-DCLGFMRKCIPDRDKCCRPNLVCSRTHKWCKYVF-NH2; disulfide 2-17, 9-23, 16-30) | > 5 | 0.14 |
| CC[C@H](C)[C@@H]1NC(=O)[C@@H]2CSSC[C@@H]3NC(=O)[C@H](C(C)C)NC(=O)[C@H](CC(C)C)NC(=O)[C@H](Cc4c[nH]c5ccccc45)NC(=O)[C@@H]4CCCN4C(=O)[C@H](CCCNC(=N)N)NC(=O)[C@H](CSSC[C@H](NC(=O)[C@@H](N)CC(=O)O)C(=O)N[C@@H](CC(C)C)C(=O)NCC(=O)N[C@@H](Cc4ccccc4)C(=O)N[C@@H](CCSC)C(=O)N[C@@H](CCCNC(=N)N)C(=O)N[C@@H](CCCCN)C(=O)N2)NC(=O)[C@H](CSSC[C@@H](C(=O)N[C@@H](CCCCN)C(=O)N[C@@H](Cc2ccc(O)cc2)C(=O)N[C@H](C(=O)N[C@@H](Cc2ccccc2)C(N)=O)C(C)C)NC(=O)[C@H](Cc2c[nH]c4ccccc24)NC(=O)[C@H](CCCCN)NC(=O)[C@H](Cc2cnc[nH]2)NC(=O)[C@H]([C@@H](C)O)NC(=O)[C@H](CCCNC(=N)N)NC(=O)[C@H](CO)NC3=O)NC(=O)[C@H](CCCCN)NC(=O)[C@H](CC(=O)O)NC(=O)[C@H](CC(N)=O)NC(=O)[C@H](CC(=O)O)NC(=O)[C@@H]2CCCN2C1=O (H-DCLGFMRKCIPDNDKCCRPWLVCSRTHKWCKYVF-NH2; disulfide 2-17, 9-23, 16-30) | > 5 | 0.07 |
| CC[C@H](C)[C@@H]1NC(=O)[C@@H]2CSSC[C@@H]3NC(=O)[C@H](C(C)C)NC(=O)[C@H](CC(C)C)NC(=O)[C@H](CC(N)=O)NC(=O)[C@@H]4CCCN4C(=O)[C@H](CCCNC(=N)N)NC(=O)[C@H](CSSC[C@H](NC(=O)[C@@H](N)CC(=O)O)C(=O)N[C@@H](CC(C)C)C(=O)NCC(=O)N[C@@H](Cc4ccccc4)C(=O)N[C@@H](CCSC)C(=O)N[C@@H](CCCNC(=N)N)C(=O)N[C@@H](CCCCN)C(=O)N2)NC(=O)[C@H](CSSC[C@@H](C(=O)N[C@@H](CCCCN)C(=O)N[C@@H](Cc2ccc(O)cc2)C(=O)N[C@@H](Cc2cccc4ccccc24)C(=O)N[C@@H](Cc2ccccc2)C(N)=O)NC(=O)[C@H](Cc2c[nH]c4ccccc24)NC(=O)[C@H](CCCCN)NC(=O)[C@H](Cc2cnc[nH]2)NC(=O)[C@H]([C@@H](C)O)NC(=O)[C@H](CCCNC(=N)N)NC(=O)[C@H](CO)NC3=O)NC(=O)[C@H](CCCCN)NC(=O)[C@H](CC(=O)O)NC(=O)[C@H](CC(N)=O)NC(=O)[C@H](CC(=O)O)NC(=O)[C@@H]2CCCN2C1=O (H-DCLGFMRKCIPDNDKCCRPNLVCSRTHKWCKY[1Nal]F-NH2; disulfide 2-17, 9-23, 16-30) | > 5 | 0.07 |
| CC[C@H](C)[C@@H]1NC(=O)[C@@H]2CSSC[C@@H]3NC(=O)[C@H](C(C)C)NC(=O)[C@H](CC(C)C)NC(=O)[C@H](CC(N)=O)NC(=O)[C@@H]4CCCN4C(=O)[C@H](CCCNC(=N)N)NC(=O)[C@H](CSSC[C@H](NC(=O)[C@@H](N)CC(=O)O)C(=O)N[C@@H](CC(C)C)C(=O)NCC(=O)N[C@@H](Cc4ccccc4)C(=O)N[C@@H](CCSC)C(=O)N[C@@H](CCCNC(=N)N)C(=O)N[C@@H](CCCCN)C(=O)N2)NC(=O)[C@H](CSSC[C@@H](C(=O)N[C@@H](CCCCN)C(=O)N[C@@H](Cc2ccc(O)cc2)C(=O)N[C@H](C(=O)N[C@@H](Cc2ccccc2)C(N)=O)C(C)C)NC(=O)[C@H](Cc2c[nH]c4ccccc24)NC(=O)[C@H](CCCCN)NC(=O)[C@H](Cc2cnc[nH]2)NC(=O)[C@H](Cc2c[nH]c4ccccc24)NC(=O)[C@H](CCCNC(=N)N)NC(=O)[C@H](CO)NC3=O)NC(=O)[C@H](CCCCN)NC(=O)[C@H](CC(=O)O)NC(=O)[C@H](CC(N)=O)NC(=O)[C@H](CC(=O)O)NC(=O)[C@@H]2CCCN2C1=O (H-DCLGFMRKCIPDNDKCCRPNLVCSRWHKWCKYVF-NH2; disulfide 2-17, 9-23, 16-30) | 3.6 | 0.05 |
| CC[C@H](C)[C@@H]1NC(=O)[C@@H]2CSSC[C@@H]3NC(=O)[C@H](C(C)C)NC(=O)[C@H](CC(C)C)NC(=O)[C@H](CC(N)=O)NC(=O)[C@@H]4CCCN4C(=O)[C@H](CCCNC(=N)N)NC(=O)[C@H](CSSC[C@H](NC(=O)[C@@H](N)CC(=O)O)C(=O)N[C@@H](CC(C)C)C(=O)NCC(=O)N[C@@H](Cc4ccccc4)C(=O)N[C@@H](CCSC)C(=O)N[C@@H](CCCCN)C(=O)N[C@@H](CCCCN)C(=O)N2)NC(=O)[C@H](CSSC[C@@H](C(=O)N[C@@H](CCCCN)C(=O)N[C@@H](Cc2ccc(O)cc2)C(=O)N[C@H](C(=O)N[C@@H](Cc2ccccc2)C(N)=O)C(C)C)NC(=O)[C@H](Cc2c[nH]c4ccccc24)NC(=O)[C@H](CCCCN)NC(=O)[C@H](Cc2c[nH]cn2)NC(=O)[C@H]([C@@H](C)O)NC(=O)[C@H](CCCNC(=N)N)NC(=O)[C@H](CO)NC3=O)NC(=O)[C@H](CCCCN)NC(=O)[C@H](CC(=O)O)NC(=O)[C@H](CC(N)=O)NC(=O)[C@H](CC(=O)O)NC(=O)[C@@H]2CCCN2C1=O (H-DCLGFMKKCIPDNDKCCRPNLVCSRTHKWCKYVF-NH2; disulfide 2-17, 9-23, 16-30) | > 5 | 0.54 |
